According to ChEMBL document CHEMBL1811765, “Synthesis, biological evaluation, and molecular modeling of cinnamic acyl sulfonamide derivatives as novel antitubulin agents” (Bioorg Med Chem, 2011):
≈ marks a conversion by molar mass, not a printed value.

Legend:
B16-F10 [1] = assay: Antiproliferative activity against mouse B16F10 cells after 48 hrs by MTT based ELISA assay; format: functional, cell-based; settings: B16-F10, 48 h
Procedure, shortened: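 B16-F10 cells grown to log phase in RPMI 1640 with 10% FBS, seeded at 2 × 10⁴ cells/mL and incubated 24 h at 37 °C, 5% CO₂ before treatment. Read-out was absorbance at 570 nm after an overnight incubation at 37 °C. Three replicate wells per concentration, each assay run at least three times. IC50 reported.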

[2] = Inhibition of bovine brain tubulin polymerization after 20 mins by turbidimetric analysis; design: species or system Bos taurus
Procedure, shortened: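 Tubulin at 10 µM in glutamate buffer was preincubated with varying compound concentrations at 30 °C, then cooled to 0 °C. GTP was added, the mix moved to 0 °C cuvettes and warmed to 30 °C, and assembly was followed turbidimetrically.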

B16-F10 [3] = assay: Cell cycle arrest in mouse B16F10 cells assessed as accumulation at S phase at 1 ug/ml after 24 hrs by flow cytometry analysis (reference value: 9.40%); format: functional
B16-F10 [4] = assay: Cell cycle arrest in mouse B16F10 cells assessed as accumulation at G2/M phase at 1 ug/ml after 24 hrs by flow cytometry analysis (reference value: 17.03%); format: functional
B16-F10 [5] = assay: Cell cycle arrest in mouse B16F10 cells assessed as accumulation at G0/G1 phase at 1 ug/ml after 24 hrs by flow cytometry analysis (reference value: 48.57%); format: functional
B16-F10 [6] = assay: Cell cycle arrest in mouse B16F10 cells assessed as accumulation at G2/M phase at 5 ug/ml after 24 hrs by flow cytometry analysis (reference value: 17.03%); format: functional
B16-F10 [7] = assay: Cell cycle arrest in mouse B16F10 cells assessed as accumulation at G0/G1 phase at 5 ug/ml after 24 hrs by flow cytometry analysis (reference value: 48.57%); format: functional
B16-F10 [8] = assay: Cell cycle arrest in mouse B16F10 cells assessed as accumulation at S phase at 5 ug/ml after 24 hrs by flow cytometry analysis (reference value: 9.40%); format: functional

IC50 (B16-F10 [1]) [µg/mL]	IC50 [2] [µg/mL]	SMILES	other results
13.8 (≈ 45.8 µM)	152 (≈ 504 µM)	Cc1ccc(S(=O)(=O)NC(=O)/C=C/c2ccccc2)cc1	–
12.1 (≈ 31.8 µM)	137 (≈ 360 µM)	Cc1ccc(S(=O)(=O)NC(=O)/C=C/c2ccc(Br)cc2)cc1	–
2.1 (≈ 6.88 µM)	4.5 (≈ 14.7 µM)	O=C(/C=C/c1ccc(F)cc1)NS(=O)(=O)c1ccccc1	–
5.1 (≈ 15.2 µM)	45 (≈ 134 µM)	COc1ccc(/C=C/C(=O)NS(=O)(=O)c2ccc(F)cc2)cc1	–
5.8 (≈ 14.6 µM)	53 (≈ 134 µM)	COc1ccc(/C=C/C(=O)NS(=O)(=O)c2ccc(Br)cc2)cc1	–
4.8 (≈ 15 µM)	40 (≈ 125 µM)	Cc1ccc(S(=O)(=O)NC(=O)/C=C/c2ccc(F)cc2)cc1	–
2.2 (≈ 6.28 µM)	6.3 (≈ 18 µM)	O=C(/C=C/c1ccc([N+](=O)[O-])cc1)NS(=O)(=O)c1ccc(F)cc1	–
6 (≈ 17.1 µM)	69 (≈ 197 µM)	O=C(/C=C/c1ccccc1[N+](=O)[O-])NS(=O)(=O)c1ccc(F)cc1	–
12.6 (≈ 30.6 µM)	134 (≈ 326 µM)	O=C(/C=C/c1ccccc1[N+](=O)[O-])NS(=O)(=O)c1ccc(Br)cc1	–
4.8 (≈ 14.4 µM)	50 (≈ 150 µM)	O=C(/C=C/c1ccc([N+](=O)[O-])cc1)NS(=O)(=O)c1ccccc1	–
2 (≈ 5.89 µM)	8.9 (≈ 26.2 µM)	O=C(/C=C/c1ccc(Cl)cc1)NS(=O)(=O)c1ccc(F)cc1	–
2.5 (≈ 7.02 µM)	9.3 (≈ 26.1 µM)	O=C(/C=C/c1ccc(Cl)cc1)NS(=O)(=O)c1ccc(Cl)cc1	–
2.8 (≈ 7.29 µM)	14.7 (≈ 38.3 µM)	O=C(/C=C/c1ccc(F)cc1)NS(=O)(=O)c1ccc(Br)cc1	–
4.2 (≈ 10.3 µM)	34 (≈ 83.1 µM)	CN(C)c1ccc(/C=C/C(=O)NS(=O)(=O)c2ccc(Br)cc2)cc1	–
5.3 (≈ 15.1 µM)	52 (≈ 148 µM)	COc1ccc(/C=C/C(=O)NS(=O)(=O)c2ccc(Cl)cc2)cc1	–
6 (≈ 18.1 µM)	74 (≈ 223 µM)	O=C(/C=C/c1ccccc1[N+](=O)[O-])NS(=O)(=O)c1ccccc1	–
13.2 (≈ 41.6 µM)	160 (≈ 504 µM)	COc1ccc(/C=C/C(=O)NS(=O)(=O)c2ccccc2)cc1	–
2.2 (≈ 6.84 µM)	15.3 (≈ 47.5 µM)	O=C(/C=C/c1ccc(Cl)cc1)NS(=O)(=O)c1ccccc1	–
13.7 (≈ 37.4 µM)	134 (≈ 365 µM)	O=C(/C=C/c1ccc([N+](=O)[O-])cc1)NS(=O)(=O)c1ccc(Cl)cc1	–
1.2 (≈ 3.12 µM)	3.8 (≈ 9.89 µM)	O=C(/C=C/c1ccc(Br)cc1)NS(=O)(=O)c1ccc(F)cc1	–
2.3 (≈ 6.6 µM)	10 (≈ 28.7 µM)	CN(C)c1ccc(/C=C/C(=O)NS(=O)(=O)c2ccc(F)cc2)cc1	–

IC50 (B16-F10 [1]) [µg/mL]	IC50 [2] [µg/mL]	SMILES	other results
10.3 (≈ 29.7 µM)	102 (≈ 294 µM)	Cc1ccc(S(=O)(=O)NC(=O)/C=C/c2ccccc2[N+](=O)[O-])cc1	–
13.9 (≈ 33.8 µM)	163 (≈ 396 µM)	O=C(/C=C/c1ccc([N+](=O)[O-])cc1)NS(=O)(=O)c1ccc(Br)cc1	–
2.8 (≈ 7.67 µM)	14 (≈ 38.4 µM)	CN(C)c1ccc(/C=C/C(=O)NS(=O)(=O)c2ccc(Cl)cc2)cc1	–
2.8 (≈ 6.99 µM)	10.8 (≈ 27 µM)	O=C(/C=C/c1ccc(Cl)cc1)NS(=O)(=O)c1ccc(Br)cc1	–
3.9 (≈ 10.6 µM)	74 (≈ 202 µM)	O=C(/C=C/c1ccc(Br)cc1)NS(=O)(=O)c1ccccc1	–
2.1 (≈ 6.88 µM)	4.5 (≈ 14.7 µM)	O=C(/C=C/c1ccccc1)NS(=O)(=O)c1ccc(F)cc1	–
3.9 (≈ 10.6 µM)	63 (≈ 172 µM)	O=C(/C=C/c1ccccc1)NS(=O)(=O)c1ccc(Br)cc1	–
2.2 (≈ 6.84 µM)	14.8 (≈ 46 µM)	O=C(/C=C/c1ccccc1)NS(=O)(=O)c1ccc(Cl)cc1	–
6.6 (≈ 18 µM)	78 (≈ 213 µM)	O=C(/C=C/c1ccccc1[N+](=O)[O-])NS(=O)(=O)c1ccc(Cl)cc1	–
5.2 (≈ 13 µM)	55 (≈ 137 µM)	O=C(/C=C/c1ccc(Br)cc1)NS(=O)(=O)c1ccc(Cl)cc1	–
3.5 (≈ 12.2 µM)	37 (≈ 129 µM)	O=C(/C=C/c1ccccc1)NS(=O)(=O)c1ccccc1	–
5.1 (≈ 11.5 µM)	53 (≈ 119 µM)	O=C(/C=C/c1ccc(Br)cc1)NS(=O)(=O)c1ccc(Br)cc1	–
4.6 (≈ 13.7 µM)	30 (≈ 89.3 µM)	Cc1ccc(S(=O)(=O)NC(=O)/C=C/c2ccc(Cl)cc2)cc1	–
–	–	COc1cc2c(c(OC)c1OC)-c1ccc(OC)c(=O)cc1[C@@H](NC(C)=O)CC2 [COLCHICINE]	Activity (B16-F10 [3]): 1.3%; Activity (B16-F10 [4]): 61.11%; Activity (B16-F10 [5]): 1.58%
0.8 (≈ 2.47 µM)	2.4 (≈ 7.42 µM)	O=C(/C=C/c1ccc(F)cc1)NS(=O)(=O)c1ccc(F)cc1	Activity (B16-F10 [6]): 49%; Activity (B16-F10 [7]): 5.65%; Activity (B16-F10 [3]): 9.08%; Activity (B16-F10 [8]): 4.22%; Activity (B16-F10 [4]): 30.21%; Activity (B16-F10 [5]): 26.7%
13.5 (≈ 39 µM)	151 (≈ 436 µM)	Cc1ccc(S(=O)(=O)NC(=O)/C=C/c2ccc([N+](=O)[O-])cc2)cc1	–
12.2 (≈ 36.8 µM)	146 (≈ 441 µM)	COc1ccc(/C=C/C(=O)NS(=O)(=O)c2ccc(C)cc2)cc1	–
2.3 (≈ 6.96 µM)	26 (≈ 78.7 µM)	CN(C)c1ccc(/C=C/C(=O)NS(=O)(=O)c2ccccc2)cc1	–
2.6 (≈ 7.65 µM)	4.5 (≈ 13.2 µM)	O=C(/C=C/c1ccc(F)cc1)NS(=O)(=O)c1ccc(Cl)cc1	–
4.3 (≈ 12.5 µM)	37 (≈ 107 µM)	Cc1ccc(S(=O)(=O)NC(=O)/C=C/c2ccc(N(C)C)cc2)cc1	–

SMILES	IC50 (B16-F10 [1]) [µg/mL]	IC50 [2] [µg/mL]	other results
COc1ccc(/C=C\c2cc(OC)c(OC)c(OC)c2)cc1O [COMBRETASTATIN A4]	–	0.7 (≈ 2.21 µM)	–
